Calls of active or inactive are those of the source. No cut-off for these calls is given here.
Key:
[1] = biological target: Signal transducer and activator of transcription 3 (Homo sapiens) (UniProt P40763); experiment: Inhibition of STAT3 in human HeLa cells assessed as decrease in phosphorylation of STAT3 at Tyr705 after 1 hrs by Western blot analysis; type: cell-based; settings: dose microM <=80, time 1.0 hrs
How it was run: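 HeLa cells were treated with graded doses for 1 h or 24 h. Total cell lysates were immunoblotted with specific antibodies against p-STAT3 (Tyr705), p-STAT3 (Ser727) and total STAT3.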

[2] = biological target: Signal transducer and activator of transcription 3 (Homo sapiens) (UniProt P40763); experiment: Inhibition of STAT3 in human HeLa cells assessed as decrease in phosphorylation of STAT3 at Tyr705 upto 80 uM measured 15 to 120 mins by Western blot analysis; type: cell-based; settings: dose microM <=80, time lower […], time upper […]
How it was run: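 Time course in HeLa cells given 80 μM compound, sampled from 15 min onward through multiple hours; parallel runs at 20 and 40 μM. Total cell lysates Western blotted for p-STAT3 (Tyr705), p-STAT3 (Ser727) and total STAT3.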

[3] = biological target: Signal transducer and activator of transcription 3 (Homo sapiens) (UniProt P40763); experiment: Inhibition of STAT3 in human HeLa cells assessed as decrease in phosphorylation of STAT3 at Tyr705 measured after 24 hrs by Western blot analysis; type: cell-based; settings: dose microM <=80, time […]
How it was run: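 HeLa cells exposed 24 h to a range of compound doses. Total cell lysates immunoblotted with specific antibodies for p-STAT3 (Tyr705), p-STAT3 (Ser727) and total STAT3.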

HeLa [4] = experiment: Induction of cell cycle arrest in human HeLa cells assessed as accumulation at G0/G1 phase at 10 uM measured after 24 hrs by flow cytometry analysis (reference value: 54.16%); type: functional
HeLa [5] = experiment: Induction of cell cycle arrest in human HeLa cells assessed as accumulation at G0/G1 phase at 40 uM measured after 24 hrs by flow cytometry analysis (reference value: 54.16%); type: functional
HeLa [6] = experiment: Induction of apoptosis in human HeLa cells assessed as viable cells at 40 uM incubated for 24 hrs by Annexin V-FITC/PI staining based flow cytometry (reference value: 92.45%); type: functional; settings: read-out: Activity
HeLa [7] = experiment: Induction of apoptosis in human HeLa cells assessed as early apoptotic cells at 10 uM incubated for 24 hrs by Annexin V-FITC/PI staining based flow cytometry (reference value: 2.84%); type: functional
HeLa [8] = experiment: Induction of apoptosis in human HeLa cells assessed as late apoptotic cells at 10 uM incubated for 24 hrs by Annexin V-FITC/PI staining based flow cytometry (reference value: 4.7%); type: functional
HeLa [9] = experiment: Induction of apoptosis in human HeLa cells assessed as late apoptotic cells at 20 uM incubated for 24 hrs by Annexin V-FITC/PI staining based flow cytometry (reference value: 4.7%); type: functional
HeLa [10] = experiment: Induction of apoptosis in human HeLa cells assessed as necrotic cells at 10 uM incubated for 24 hrs by Annexin V-FITC/PI staining based flow cytometry (reference value: 0.02%); type: functional
[11] = Cytotoxicity against human HEK 293T cells assessed as cell growth inhibition at 50 uM measured after 48 hrs by MTT assay; type: cell-based
[12] = Cytotoxicity against human HEK 293T cells assessed as cell growth inhibition at 10 uM measured after 48 hrs by MTT assay; type: cell-based
[13] = Antiproliferative activity against human A375 cells assessed as cell growth inhibition measured after 48 hrs by MTT assay; type: functional, cell-based; settings: A-375, 48 h
[14] = Antiproliferative activity against human U87MG cells assessed as cell growth inhibition measured after 48 hrs by MTT assay; type: functional, cell-based
PC-3 = experiment: Antiproliferative activity against human PC3 cells assessed as cell growth inhibition measured after 48 hrs by MTT assay; type: functional, cell-based; settings: PC-3, 48 h
[15] = Elimination Half life in Sprague-Dawley rat at 25 mg/kg, IG; type: ADME, organism-based; settings: in vivo, po, read-out: beta t1/2 (converted)
How it was run: (§1)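 Rats, n = 3 per group, received a single dose either intragastrically (25 mg/kg) or intravenously (5 mg/kg). Plasma concentration–time curves were used to derive t1/2α, t1/2β, Vd/F, CL/F, AUC0–∞, Tmax and Cmax. Absolute oral bioavailability was calculated from the ig and iv data.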

[16] = Apparent oral clearance in Sprague-Dawley rat at 25 mg/kg, IG; type: ADME, organism-based; settings: in vivo, read-out: CL(app) (converted); how it was run: as §1
[17] = Apparent clearance in Sprague-Dawley rat at 5 mg/kg, iv; type: ADME, organism-based; settings: in vivo, read-out: CL(app) (converted); how it was run: as §1
[18] = Tmax in Sprague-Dawley rat at 25 mg/kg, IG; type: ADME, organism-based; settings: in vivo, po
[19] = Cmax in Sprague-Dawley rat at 25 mg/kg, IG; type: ADME, organism-based; set-up: route […], dose 25 mg/kg; settings: in vivo, po; how it was run: as §1
[20] = Cmax in Sprague-Dawley rat at 5 mg/kg, iv; type: ADME, organism-based; set-up: route intravenous, dose 5 mg/kg; settings: in vivo; how it was run: as §1
[21] = biological target: T1, Signal transducer and activator of transcription 5A (Homo sapiens) (UniProt P42229); experiment: Inhibition of STAT5 (unknown origin)
T1 sequence (whole entry): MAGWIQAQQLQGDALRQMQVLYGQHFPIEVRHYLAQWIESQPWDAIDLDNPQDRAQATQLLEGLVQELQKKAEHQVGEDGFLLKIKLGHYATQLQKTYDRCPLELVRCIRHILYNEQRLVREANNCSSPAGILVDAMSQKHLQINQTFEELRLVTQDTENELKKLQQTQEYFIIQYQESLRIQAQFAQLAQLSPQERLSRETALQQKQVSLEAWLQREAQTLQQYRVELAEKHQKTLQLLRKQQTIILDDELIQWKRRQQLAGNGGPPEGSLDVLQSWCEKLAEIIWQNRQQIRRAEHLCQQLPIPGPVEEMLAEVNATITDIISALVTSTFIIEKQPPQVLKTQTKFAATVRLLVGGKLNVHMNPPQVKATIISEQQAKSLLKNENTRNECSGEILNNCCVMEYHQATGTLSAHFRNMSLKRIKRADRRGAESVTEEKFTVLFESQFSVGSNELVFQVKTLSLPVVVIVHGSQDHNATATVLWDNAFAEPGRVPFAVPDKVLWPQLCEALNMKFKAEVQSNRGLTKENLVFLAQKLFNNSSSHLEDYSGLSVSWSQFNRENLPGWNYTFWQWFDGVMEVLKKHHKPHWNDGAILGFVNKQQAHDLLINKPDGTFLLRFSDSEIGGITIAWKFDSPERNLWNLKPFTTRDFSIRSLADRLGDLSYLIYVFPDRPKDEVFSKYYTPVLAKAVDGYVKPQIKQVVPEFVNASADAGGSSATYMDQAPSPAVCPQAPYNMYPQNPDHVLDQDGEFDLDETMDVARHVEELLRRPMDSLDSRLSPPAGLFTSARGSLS

HeLa [22] = experiment: Effect on Src level in human Hela cells upto 80 uM after 24 hrs by Western blot analysis; type: functional, cell-based; settings: dose microM <=80, time […]
[23] = biological target: Signal transducer and activator of transcription 3 (Homo sapiens) (UniProt P40763); experiment: Inhibition of STAT3 in human Hela cell lysate assessed as inhibition of protein and DNA interaction upto 200 uM incubated 30 mins by electrophoretic mobility shift assay; type: subcellular; settings: dose microM <=200, time 30.0 min
[24] = biological target: Signal transducer and activator of transcription 3 (Homo sapiens) (UniProt P40763); experiment: Inhibition of STAT3 in human Hela cell lysate assessed as inhibition of protein and DNA interaction upto 100 uM cells preincubated 1 hr by electrophoretic mobility shift assay; type: subcellular; settings: dose microM <=100, time 1.0 hrs
[25] = Cytotoxicity against human HEK-Blue IL-6 cells assessed as cell death at > 10 uM; type: cell-based

Chain of Signal transducer and activator of transcription 3 (Homo sapiens) (P40763 whole entry): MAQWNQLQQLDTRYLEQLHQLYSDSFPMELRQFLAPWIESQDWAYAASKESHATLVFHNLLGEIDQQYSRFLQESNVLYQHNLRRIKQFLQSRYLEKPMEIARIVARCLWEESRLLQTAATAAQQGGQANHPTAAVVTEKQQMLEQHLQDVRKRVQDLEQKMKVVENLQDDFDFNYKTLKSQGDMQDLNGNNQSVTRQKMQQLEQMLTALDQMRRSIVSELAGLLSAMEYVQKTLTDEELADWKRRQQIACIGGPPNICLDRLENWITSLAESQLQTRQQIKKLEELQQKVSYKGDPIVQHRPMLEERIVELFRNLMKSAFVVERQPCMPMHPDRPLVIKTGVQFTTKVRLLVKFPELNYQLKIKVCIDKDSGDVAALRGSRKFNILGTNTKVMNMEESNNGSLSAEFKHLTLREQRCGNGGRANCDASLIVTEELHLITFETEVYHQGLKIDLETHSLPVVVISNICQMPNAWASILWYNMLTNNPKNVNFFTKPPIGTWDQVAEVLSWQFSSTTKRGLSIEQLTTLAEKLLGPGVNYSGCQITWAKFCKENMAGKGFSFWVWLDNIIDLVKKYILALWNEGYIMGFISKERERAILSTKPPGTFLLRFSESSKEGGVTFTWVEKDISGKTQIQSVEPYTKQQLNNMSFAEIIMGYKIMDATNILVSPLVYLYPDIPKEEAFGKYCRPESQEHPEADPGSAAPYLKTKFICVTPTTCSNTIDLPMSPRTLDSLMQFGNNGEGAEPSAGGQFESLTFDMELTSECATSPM

Structure (SMILES): CC(=O)Oc1ccccc1C(=O)Nc1ncc([N+](=O)[O-])s1 [NITAZOXANIDE]
- inhibition [1]: Dose-dependent effect
- inhibition [2]: inactive
- inhibition [3]: Dose-dependent effect
- Activity (HeLa [4]): 61.96%
- Activity (HeLa [5]): 70.64%
- viability at 40 µM (HeLa [6]): 77.3%
- Activity (HeLa [7]): 2.34%
- Activity (HeLa [8]): 5.32%
- Activity (HeLa [9]): 11.4%
- Activity (HeLa [10]): 0.02%
- inhibition at 48 h, 50 µM [11]: 24.4%
- inhibition at 48 h, 10 µM [12]: -3.3%
- IC50 [13]: 31.8 µM
- IC50 [14]: 30 µM
- IC50 (PC-3): 44.7 µM
- half-life [15]: 0.8 h
- CL/F [16]: 105 mL/min/kg
- clearance [17]: 8.33 mL/min/kg
- Tmax [18]: 2 h
- Cmax [19]: 1000 ng/mL
- Cmax [20]: 2800 ng/mL
- inhibition [21]: inactive
- Activity (HeLa [22]): inactive
- inhibition [23]: inactive
- inhibition [24]: inactive
- Activity [25]: Non-Toxic

From ChEMBL document CHEMBL4706740, “Structure-Activity Study of Nitazoxanide Derivatives as Novel STAT3 Pathway Inhibitors” (ACS Med Chem Lett, 2021)
